Series [1] is described as follows: In vitro metabolism of 2′-F-monomers in human liver S9. In kind it is in vitro ADME. The note with it: 10 μM, human liver S9 1 mg/ml, 37°C, 1 h.
Series [2] is classed as in vivo, Sprague Dawley rats. The note with it: single 30 mg/kg sc; for amount excreted in bile: rat bile collected over 168 h; for amount excreted in urine: rat urine collected over 168 h. Summed up:
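Rats (3 male, 3 female) received a single subcutaneous 30 mg/kg dose of test GalNAc–siRNA. Liver, kidney, heart, plasma, urine and bile were sampled, with urine and bile collected over 168 h. Samples were ACN/water-precipitated, dried and dephosphorylated with calf intestinal alkaline phosphatase (pH 8.0, 37°C, 1 h). 2′-F-nucleosides were quantified by LC-MS/MS against matrix standards ([…]). Values are group means.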

Series [3] has as its system HepG2 (liver). As to the kind of experiment: Cytotoxicity, sulforhodamine B assay, HepG2. Conditions: day 11, four doses. In kind it is cell-based, human. Summed up:
(§1)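 Cells were grown 1 week in glucose- or galactose-containing medium, then seeded in 96-well plates. iCell cardiomyocytes were seeded on gelatin-coated plates and grown 5 days. Test compounds in 1:1 ethanol:water were added at each media change on days 0, 3, 7 and 10 (four doses), at up to 250 μM. Final ethanol was 2.5% at 250 μM and 1% otherwise. Total protein was read by sulforhodamine B on day 11. CC50 was fitted from triplicates.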
(In general: Sulforhodamine B stains cellular protein and so reports cell mass.)

Series [4] deals with SkMC (muscle). Description: Cytotoxicity, sulforhodamine B assay, SkMC. The note with it: SkMC, day 11. In kind it is cell-based, human. Put shortly:
as §1

The subject of series [5] is Caki-1 (kidney). As to the kind of experiment: Cytotoxicity, sulforhodamine B assay, Caki-1. In kind it is cell-based, human. Conditions: day 11. Summed up:
as §1

For series [6], the system named is Molt-4 (blood). As to the kind of experiment: Cytotoxicity, sulforhodamine B assay, Molt-4. In kind it is cell-based, human. Conditions: day 11. Summed up: as §1
The test system of series [7] is COLO 205 (intestine). Description: Cytotoxicity, sulforhodamine B assay, COLO 205. The note with it: day 11. In kind it is cell-based, human. Put shortly:
as §1

Series [8] concerns SNB-78 (CNS). As to the kind of experiment: Cytotoxicity, sulforhodamine B assay, SNB-78. In kind it is cell-based, human. The note with it: for CC50: day 11. Put shortly: as §1
Series [9] can be described thus: Cytotoxicity, sulforhodamine B assay, HepG2. In kind it is cell-based, human. Conditions: human, HepG2 cells (liver), day 11, four doses. Summed up: as §1
The nature of series [10]: Cytotoxicity, sulforhodamine B assay, SkMC. In kind it is cell-based, human. The note with it: human, SkMC cells (muscle), CC50, SkMC, day 11. Summed up:
as §1

Series [11] can be described thus: Cytotoxicity, sulforhodamine B assay, Caki-1. In kind it is cell-based, human. The note with it: human, Caki-1 cells (kidney), day 11. Summed up: as §1
Series [12] is described as follows: Cytotoxicity, sulforhodamine B assay, Molt-4. In kind it is cell-based, human. The note with it: human, Molt-4 cells (blood), day 11. Summed up: as §1
Series [13] is described as follows: Cytotoxicity, sulforhodamine B assay, COLO 205. In kind it is cell-based, human. Conditions: human, COLO 205 cells (intestine), day 11. Summed up: as §1
Series [14] in a line: Cytotoxicity, sulforhodamine B assay, SNB-78. In kind it is cell-based, human. The note with it: human, SNB-78 cells (CNS), day 11. Summed up: as §1
The nature of series [15]: Cytotoxicity, sulforhodamine B assay, iCell cardiomyocytes. In kind it is cell-based. Conditions: human, iCell cardiomyocytes (heart). Summed up: as §1
Series [16] relates to mitochondrial DNA (MT-CO1). Description: Mitochondrial DNA quantification by qPCR. In kind it is cell-based, human. Conditions: across all cell lines, at ≤4 μM, day 11. Put shortly: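 Cells were treated as in the 11-day, four-dose cytotoxicity protocol in glucose or galactose medium. DNA was then quantified by TaqMan qPCR, with nuclear DNA measured using a succinate dehydrogenase-specific probe.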
On the technique in general: Quantitative PCR measures a nucleic acid by following its amplification.

Series [17] deals with human cellular polymerases. Conditions: cited from earlier work.

Read-outs that look alike come from different tables or passages of the source. Marks after values point to notes of the source that are not given here.

As a reminder, the Cmax is the highest concentration seen after dosing. The term CC50 denotes the concentration at which the toxic effect on the cells reaches its halfway point. Higher therefore signals better tolerance by the cells. In the case of `Nc1nc2c(ncn2[C@@H]2O[C@H](CO)[C@@H](O)[C@H]2F)c(=O)[nH]1` [2′-F-G, 2′-F-guanosine], the “metabolic fate of 2′-F-nucleoside” value in series [1] is given as “stable”. For the same compound, the “amount excreted in bile” value in series [2] (ALN-TTRSC02 (ESC)) was <0.0004* μg; in [2] (revusiran (STC)), 0.042 µg. The “% dose excreted in bile” value in series [2] (rat bile over 168 h, ALN-TTRSC02 (ESC)) is <0.0003* % dose. The maximum concentration (Cmax) in series [2] (rat heart, ALN-TTRSC02 (ESC)) is less than 0.5 µM; in series [2] (rat heart, revusiran (STC)), less than 0.5 µM; in series [2] (rat kidney, ALN-TTRSC02 (ESC)), less than 0.5 µM; in series [2] (rat kidney, revusiran (STC)), 2.6 µM; in series [2] (rat liver, monomer liberated from ALN-TTRSC02 (ESC)) it was 1.7 µM; in series [2] (rat liver, monomer liberated from revusiran (STC)) it was 10.8 µM. For the same compound, the maximum concentration (Cmax) in series [2] (rat plasma, ALN-TTRSC02 (ESC)) is less than 0.03 µM; in series [2] (rat plasma, revusiran (STC)), less than 0.03 µM. Moreover, the AUClast in series [2] (rat kidney, revusiran (STC)) worked out at 150 µM·h; in series [2] (rat liver, ALN-TTRSC02 (ESC)) it was 138 µM·h; in series [2] (rat liver, revusiran (STC)) it was 722 µM·h. For the same compound, the “t1/2 (elimination half-life)” value in series [2] (rat kidney, revusiran (STC)) turned out to be 46.9 h. Besides, the tmax in series [2] (rat kidney, revusiran (STC)) is reported as 16 h; in series [2] (rat liver, ALN-TTRSC02 (ESC)), 48 h; in series [2] (rat liver, revusiran (STC)), 36 h. Also, the “amount excreted in urine” value is <0.003* μg in series [2] (ALN-TTRSC02 (ESC)) and 1.3 µg in [2] (revusiran (STC)). Moreover, the “% dose excreted in urine” value in series [2] (rat urine over 168 h, ALN-TTRSC02 (ESC)) is on record as <0.002* % dose. In addition, the CC50 is 112 µM in [3] (HepG2, Galactose media); 115 µM in [3] (HepG2, Glucose media); 110 µM in series [4] (Galactose media); 127 µM in series [4] (Glucose media); 30 µM in series [5] (Caki-1, Galactose media); 32 µM in series [5] (Caki-1, Glucose media). The 50% cytotoxic concentration (CC50) in [6] (Molt-4, Galactose media) was determined as 12 µM; in series [6] (Molt-4, Glucose media) it was 15 µM; in series [7] (COLO 205, Galactose media) it was 22 µM; in [7] (COLO 205, Glucose media), 19 µM; in series [8] (SNB-78, Galactose media), 12 µM; in series [8] (SNB-78, Glucose media) it was 35 µM. Further, in series [8] (SNB-78), the “decrease of CC50 in galactose compared to glucose media” value was 2–10 fold.
`Nc1ccn([C@H]2CC[C@@H](CO)O2)c(=O)n1` [ddC, 2′,3′-Dideoxycytidine]: the CC50 at 11 days in [9] (CC50, HepG2, Galactose media) was greater than 20 µM; in series [9] (CC50, HepG2, Glucose media), greater than 20 µM; in [10] (Galactose media), greater than 20 µM; in series [10] (Glucose media), greater than 20 µM; in series [11] (CC50, Caki-1, Galactose media) it was greater than 20 µM; in [11] (CC50, Caki-1, Glucose media), greater than 20 µM. For the same compound, the CC50 at 11 days in [12] (CC50, Molt-4, Galactose media) was greater than 20 µM; in series [12] (CC50, Molt-4, Glucose media) it was 8.7 µM; in series [13] (CC50, COLO 205, Galactose media) it was greater than 20 µM; in series [13] (CC50, COLO 205, Glucose media), greater than 20 µM; in series [14] (CC50, SNB-78, Galactose media) it was greater than 20 µM; in series [14] (CC50, SNB-78, Glucose media), greater than 20 µM. Also, the cytotoxic concentration (CC50) at 11 days in series [15] is greater than 250 µM. Further, the “reduction in mitochondrial DNA synthesis” value in series [16] was 70–80%.
In general, IC50 refers to the concentration needed to halve the response being measured. Turning to `C[C@@]1(F)[C@H](O)[C@@H](COP(=O)(O)OP(=O)(O)OP(=O)(O)O)O[C@H]1n1ccc(=O)[nH]c1=O` [triphosphate form of Sofosbuvir], the half-inhibitory concentration (IC50) in [17] was greater than 200 µM.

The values above are taken from paper PMC6468299 (Nucleic Acids Research, 2019).
